# ABCB1 block: human ABCB1 inhibition, ABCG2 as counter-screen | P08183 | CCRF-Adr cells, JC-1 efflux, flow cytometry | inhibition, % at 6.6 µM | 190,000 tested, 0.067% active; in the data active = inhibition above about 40%;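 also: 0% = vehicle and 100% = reference inhibitor; higher value means more JC-1 retained so stronger ABCB1 efflux block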
# ABCG2 block: human ABCG2 inhibition, ABCB1 as counter-screen; IgMXP3 cells, JC-1 efflux, flow cytometry; 190,000 tested, 0.1% active; Q9UNQ0; AID 1325; inhibition, % at 6.6 µM;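 active = inhibition above 80%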;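 also: 0% = DMSO and 100% = nicardipine control wells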
#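 Test system: IgMXP3 cells (ABCG2) mixed with DDAO far-red-labelled CCRF-Adr cells (ABCB1). Reagent: JC-1 transporter substrate. Compound dosing: single test compound dose, 6.6 µM final. Times: 10 min compound exposure, 25 °C. Detection: flow cytometry of retained JC-1 fluorescence. Read-out basis: efflux inhibition in percent versus controls. Controls: nicardipine and DMSO wells.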
# MEKK2 mut-MEK5: signal of MEK5 binding to mutant human MEKK2 PB1 domain. bead flow cytometry, Alexa488-MEK5 binding to MEKK2 mutant. percent response, % at 10 µM. 290,000 tested, 0.35% active. AID 1530; in the data active = percent response above about 24%, passing the limit was not always enough
# MEKK2 WT-MEK5: raises or lowers MEK5 binding to wildtype human MEKK2 PB1 domain; Q9Y2U5; bead flow cytometry, Alexa488-MEK5 binding to MEKK2 WT; actives lie on both sides; binding response (% of control), % at 10 µM; 290,000 tested, 1.1% active; AID 1531; in the data active = binding response below about 67% or above about 130%
# WT yeast gro inh: growth inhibition of WT yeast, mitochondrial fusion screen | inhibition, % at 10 µM | mitochondrial fusion phenotypic screen, WT strain | 190,000 tested, 2.1% active; in the data active = inhibition above about 58%; tested in S. cerevisiae
# MEKK3 PB1 HTS: MEKK3-MEK5 PB1 interaction, increase or decrease; bead-based flow cytometry, Alexa488-MEK5 binding to MEKK3; actives lie on both sides; 0 = blocked by unlabeled MEK5, 100 = vehicle; binding response (% of control), % at 10 µM; 290,000 tested, 1.4% active;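 active = binding response more than 3 SD above or below the average of its plate-row segment, actives on both sides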;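 also: Alexa488 bead fluorescence after subtracting the streptavidin-only scavenger bead signal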
# MEKK2wt confirm: raises or lowers MEK5 binding to wildtype human MEKK2, retest; shares compounds with MEKK3 PB1 HTS; bead flow cytometry, Alexa488-MEK5 binding to MEKK2 WT; actives lie on both sides; binding response (% of control), % at 10 µM; 5,900 tested, 2.4% active; AID 1892; in the data active = binding response below about 16% or above about 210%; inactive = in between
# MEKK2mut-MEK5: signal of MEK5 binding to mutant human MEKK2, retest | 5,900 tested, 2% active | percent response, % at 10 µM | bead flow cytometry, Alexa488-MEK5 binding to MEKK2 mutant | AID 1893 | shares compounds with MEKK3 PB1 HTS; in the data active = percent response mostly above about 71%, no sharp cut-off; inactive = mostly below about 38%;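 also: higher means compound restores mutant binding toward wildtype level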
# MEKK3-MEK5 inh: MEKK3-MEK5 PB1 inhibition, single concentration confirmation. binding response (% of control), % at 10 µM. bead flow cytometry, Alexa488-MEK5 binding to MEKK3; hits give low values. 5,900 tested, 1.8% active. shares compounds with MEKK3 PB1 HTS;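 active = binding response below 72% of control, or above a set upper limit, though filed actives all read lower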;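 also: 100% = DMSO only wells and 0% = binding blocked by excess unlabeled MEK5; lower values mean stronger disruption of MEK5 binding to MEKK3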
# * hit, by the source's call; . = no result given; [ ] = another dose, or the depositor's remark. An excerpt weighted towards active compounds, which were near 3.5% of everything screened.
SMILES,ABCB1 block,ABCG2 block,MEKK2 mut-MEK5,MEKK2 WT-MEK5,WT yeast gro inh,MEKK3 PB1 HTS,MEKK2wt confirm,MEKK2mut-MEK5,MEKK3-MEK5 inh
O=C1C2CCCCC2C(=O)N1c1ccc(NC2CCN(Cc3ccccc3)CC2)c([N+](=O)[O-])c1 (stereo not drawn),0,0,-6,102,-7,94,.,.,.
Cc1ccc(N(CC(=O)NCCSc2nc3ccccc3s2)S(=O)(=O)c2ccccc2)c(C)c1,2,6,0,105,3,150*,105,6,108
COc1ccccc1NC(=O)NCC1CC1(Cl)Cl (stereo not drawn),.,.,3,105,.,105,.,.,.
CCN(CC)CCCNC(=O)c1cc(-c2ccccc2)c(N2CCCCC2)s1,.,.,26*,161*,.,105,162,41,107
CN(CCC#N)C(=S)Nc1ccc(Oc2ccccc2)cc1,0,6,-1,99,5,99,.,.,.
CCCCOc1ccc(CONS(=O)(=O)c2ccc(NC(C)=O)cc2)cc1Cl,0,1,1,106,74*,160*,106,-1,106
COC(=O)C1CCC(C)(C(=O)Nc2ccccc2)C1(C)C (stereo not drawn),1,1,-20,3.0*[inhibitor],7,3.0*[inhibitor],102,3,100
COc1cc2nc(N3CCNCC3)nc(N)c2cc1OC,0,0,-3,106,17,99,.,.,.
CC(=O)OCCNc1cc(SCc2ccco2)c2nonc2c1[N+](=O)[O-],2,8,1,113,7,146*,107,6,106
O=C(NCCc1ccncc1)Nc1cccc(Cl)c1,0,2,1,103,3,96,.,.,.
O=C(NCCc1ccccc1)C1CCC(=O)N1C1CCCC1 (stereo not drawn),.,.,4,103,.,104,.,.,.
COCCNC(=S)NN=C1CCCCC1,0,1,-11,93,-9,98,.,.,.
O=C(C[n+]1cccc2ccccc21)c1ccc(NC(=O)c2ccccc2)cc1,1,5,.,.,17,37*[inhibitor],108,-5,98
CC(=O)CSc1nnc2c3ccccc3nc(C(C)(C)C)n12,1,2,-15,63*[inhibitor],-18,73*[inhibitor],101,-4,101
Cc1cc(Nc2ccc(C)c(Cl)c2)nc(N2CCOCC2)n1,.,.,26,123,.,130*,106,-3,102
CCCCC(CCC(=O)Nc1ccc(C(=O)OC)cc1)C(=O)O (stereo not drawn),0,2,12,122,0,123*,94,-5,93
CCS(=O)(=O)N1N=C(c2cccs2)CC1c1cc2cc(C)ccc2nc1Cl (stereo not drawn),.,.,5,-9.0*[inhibitor],.,96,93,-9,101
CCOC(=O)C1=C(O)c2ccccc2C(=O)/C1=C\c1ccc(CC)cc1,2,5,6,103,9,103,.,.,.
Cc1cc(C)n(-c2nc(NCCN(C)C)c3c4c(sc3n2)COC(C)(C)C4)n1,.,.,1,106,.,95,.,.,.
COC(=O)C1=C(C)NC(C)=C(C(=O)OC)C1c1ccc(-c2cc(Cl)ccc2Cl)o1,1,14,-1,99,38,101,.,.,.
N#C/C(=C\c1cn(CCOc2ccccc2)c2ccccc12)C(=O)NCc1ccco1,2,18,-1,93,2,100,.,.,.
COC(=O)CCC/C=C1\SC[C@@H](NC(=O)c2ccccc2)C1NC(C)=O (stereo partly drawn),1,1,0,100,-2,100,.,.,.
Cc1onc(-c2c(F)cccc2Cl)c1C(=O)OCC(=O)NC1CC1,2,7,-2,90,3,70*[inhibitor],98,-3,102

# Bioassay records from PubChem.
